Results taken from the array DNA melting data of Ke et al. (doi:10.1101/2024.01.08.574731).

Legend:
[1] = folding enthalpy; higher = less favourable; fluorescence melt of hairpins on a sequencing array, two-state fit; conditions: sodium 0.088 M
Procedure, shortened: (§1)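 Folding enthalpy and melting temperature come from bootstrapped two-state fits to Cy3 fluorescence of library hairpins carrying annealed Cy3 and quencher oligos on a sequenced MiSeq flow cell. Imaging was done in 50 mM Na-HEPES pH 8.0, 25 mM NaCl, stepping by 2.5 °C up to 60 °C, and signals were normalised to pre-quench Cy3 and to control constructs. Results of four replicates were combined by inverse variance, and fitted temperatures were raised by 9.35 °C to match UV melts.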

[2] = melting temperature; fluorescence melt of hairpins on a sequencing array, two-state fit, raised by 9.35 °C to match UV melts; conditions: sodium 0.088 M
Procedure, shortened: as §1

Sequence | folding enthalpy [1] | Tm [2]
GTGGTCGGAAACGATCAC (((.(((....))).))) | -44.6 kcal/mol | 55.7 °C
GATCAAAACTTTGATC ((((((....)))))) | -35.9 kcal/mol | 46.6 °C
GGACTCGAAAGAGCCTCC ((((((....)))..))) | -16.9 kcal/mol | 42.7 °C
GTGATTACGAAAGTACAC (((..(((....)))))) | -10.1 kcal/mol | 27.8 °C
GCCCGCCGAAAGGCTGGC (((.(((....))).))) | -36.2 kcal/mol | 65.1 °C
GAAAAGGAAACTTTTC ((((((....)))))) | -25.2 kcal/mol | 39.7 °C
CGAACGGAAACGTAGTCG ((((((....)))..))) | -10.8 kcal/mol | 26.4 °C
GATCGGGCACCCGATC ((((((....)))))) | -39.9 kcal/mol | 64.6 °C
GACTACACGAAAGTGGTC (((..(((....)))))) | -14.2 kcal/mol | 40 °C
GATCAGACGTCTGATC ((((((....)))))) | -60.5 kcal/mol | 55 °C
GTCGCGTCGAAAGACGAC (((..(((....)))))) | -8.6 kcal/mol | 35.5 °C
GCTTGGCGAAAGCCTAGC (((.(((....))).))) | -41.9 kcal/mol | 57.6 °C
GGTTGGGGAAACTCAGCC ((.((.(....).)).)) | -30.7 kcal/mol | 36.1 °C
GGGGGCGAAAGCCCACCC ((((((....)))..))) | -10.1 kcal/mol | 57.3 °C
GGCACGGGAAACCGTACC ((.((((....)))).)) | -34.4 kcal/mol | 48.4 °C
GCCTTAGGAAACTAGGGC (((.(((....))).))) | -34.3 kcal/mol | 45.5 °C
GATCGCTTAGGCGATC ((((((....)))))) | -32.1 kcal/mol | 68.6 °C
GGATTGGGAAACCAATTC (.(((((....))))).) | -28 kcal/mol | 44.2 °C
CGTACGGAAACGTTCACG ((((((....)))..))) | -18.6 kcal/mol | 39 °C
GTGGGCGAAAGCCCTCAC ((((((....)))..))) | -8.43 kcal/mol | 39.5 °C
CGAGCGGAAACGCCTCG ((((((....))).))) | -29.6 kcal/mol | 52.3 °C
GTGACACGAAAGTGCCAC (((.(((....))).))) | -40.1 kcal/mol | 56.3 °C
GGTTGCGAAAGCAATACC ((((((....)))..))) | -13.3 kcal/mol | 42.9 °C

Sequence | folding enthalpy [1] | Tm [2]
GTAACTGGAAACAGCTAC (((.(((....))).))) | -30.1 kcal/mol | 34.2 °C
GCATACCGAAAGGTCTGC (((.(((....))).))) | -33.5 kcal/mol | 51.4 °C
GATCACGTGCGTGATC ((((((....)))))) | -45.1 kcal/mol | 59.7 °C
GATCGAACATCGATC ((((((...)))))) | -37.3 kcal/mol | 49 °C
GTGCCCGAAAGGGCGCAC ((((((....)))..))) | -8.85 kcal/mol | 64.8 °C
GCAGCTTCGAAAGAATGC (((..(((....)))))) | -12.8 kcal/mol | 29.1 °C
GGAATCGGAAACAATTCC (((((.(....).))))) | -27.8 kcal/mol | 32.6 °C
GATGTTGCGAAAGCAATC (((..(((....)))))) | -10.9 kcal/mol | 32.7 °C
GATGCAGGAAACTGCATC (((((((....))))))) | -43.6 kcal/mol | 64.7 °C
GATCAATTAGTTGATC ((((((....)))))) | -35 kcal/mol | 45.6 °C
GTAACTCGAAAGAGATAC (((.(((....))).))) | -27.6 kcal/mol | 42 °C
GGAAACGAAAGTTTTCC ((((((....))).))) | -20.4 kcal/mol | 46.2 °C
GATCGAGATTTCGATC ((((((....)))))) | -46.7 kcal/mol | 51.8 °C
GAGGATGGAAACACCCTC ((((.((....)).)))) | -32.6 kcal/mol | 38.1 °C
GGTGAGAAATCACC (((((....))))) | -27.6 kcal/mol | 51 °C
GTGTGGGGAAACTCGCAC (((.(.(....).).))) | -29.9 kcal/mol | 42.8 °C
GCGTGCGAAAGCAGTCGC ((((((....)))..))) | -20.1 kcal/mol | 53 °C
GCTCAGGGAAACCTGAGC (((((((....))))))) | -44.7 kcal/mol | 68.3 °C
GGGTTCGGAAACAAACCC (((((.(....).))))) | -29.8 kcal/mol | 43 °C
ACGTGGAAACACGT (((((....))))) | -22 kcal/mol | 55.5 °C
GCATCAGGAAACCGATGC (((((.(....).))))) | -33.4 kcal/mol | 50 °C
CGGTCGGAAACGAATCCG ((((((....)))..))) | -25.8 kcal/mol | 37 °C
GAAAAACGAAAGTTTTC (((.(((....)))))) | -15.7 kcal/mol | 36.9 °C

Sequence | folding enthalpy [1] | Tm [2]
GATCGTGAGAACGATC ((((((....)))))) | -31.5 kcal/mol | 59.3 °C
GGCTTCGAAAGAACAGCC ((((((....)))..))) | -29.7 kcal/mol | 43.1 °C
GATCTGGTTCAGATC ((((((...)))))) | -36.5 kcal/mol | 49.9 °C
GAAACCGAAAGGTGTTTC ((((((....)))..))) | -13.2 kcal/mol | 35.9 °C
GCGTTTGAAAAAACGC ((((((....)))))) | -32.1 kcal/mol | 65.9 °C
GATCATGCGATGATC ((((((...)))))) | -31.9 kcal/mol | 46.9 °C
GCTTGGCGAAAGCCAGGC ((.((((....)))).)) | -23.5 kcal/mol | 66.4 °C
GATCAAACCCTTGATC ((((((....)))))) | -33.4 kcal/mol | 42.7 °C
GACGGACCGAAAGGTGTC (((..(((....)))))) | -17.9 kcal/mol | 41.3 °C
GGCTGGGGAAACCCGGCC (((.(((....))).))) | -39.7 kcal/mol | 66.6 °C
GGCGGAGGAAACTCTGCC (((.(((....))).))) | -51.1 kcal/mol | 57.1 °C
GGCAGGGGAAACCTTGCC ((((.((....)).)))) | -49.2 kcal/mol | 55.3 °C
GATCCGGAACCGGATC ((((((....)))))) | -39.9 kcal/mol | 62.5 °C
GGGGCCGAAAGGCGGCCC ((((((....)))..))) | -15.1 kcal/mol | 68.2 °C
GTAACAGGAAACTGTCAC ((.((((....)))).)) | -15.5 kcal/mol | 30.7 °C
GGCAAATCGAAAGATGCC (((..(((....)))))) | -29.8 kcal/mol | 47.6 °C
GACGTCGGAAACGACACC (..((((....))))..) | -10.5 kcal/mol | 29.3 °C
GCGTAGCGAAAGCGAGGC ((.(.((....)).).)) | -7.75 kcal/mol | 46.6 °C
GGTTGGCCGAAAGGCACC (((..(((....)))))) | -12.8 kcal/mol | 41.4 °C
GCCTCCGCGAAAGCGGGC (((..(((....)))))) | -5.39 kcal/mol | 52.2 °C
GCTGGGCGAAAGCCACGC ((..(((....)))..)) | -15.6 kcal/mol | 48 °C
GTAGTCGAAAGACACTAC ((((((....)))..))) | -19.7 kcal/mol | 39.6 °C
TAAGCGAAAGCTTA (((((....))))) | -15 kcal/mol | 54.5 °C
